# Measurements gathered from unrelated publications.
# Lines come from different studies, so protocols differ.
# Observed: cell growth or viability
SMILES,cell line,test,setting,quantity,value
CC(C)(C)c1cc([N+](=O)[O-])cc(C=O)c1O,TZM-bl,resazurin,,CC50,> 12.5 µM
Nc1ccn([C@@H]2O[C@H](CO)[C@@H](O)C2(F)F)c(=O)n1,MCF7,MTT,"2.5 µg/mL, 24 h",viability,51.3%
N#C[C@@]1(c2ccc3c(N)ncnn23)O[C@H](COC(=O)C2CCC(F)CC2)[C@@H](O)[C@H]1O (some centres unmarked),HEp-2,CCK-8,5 days,CC50,53.3 µM
[N-]=[N+]=N[C@]1(CO)O[C@@H](n2ccc(N)nc2=O)[C@@H](F)[C@@H]1O,Calu-3,ATP luminescence,72 h,CC50,> 50 µM
CCCCCCCCC(=O)OC[C@H]1O[C@@](C#N)(c2ccc3c(N)ncnn23)[C@H](O)[C@@H]1O,HEp-2,CCK-8,5 days,CC50,45.5 µM
COc1cccc(C=NNC(=S)NN)c1OC,TZM-bl,resazurin,,CC50,> 12.5 µM
O=C1CCC(N2C(=O)c3cccc(NCc4cn(Cc5ccc(-c6nc7cc(-c8ccccc8)ccn7c6Nc6ccc(C(=O)O)cc6)cc5)nn4)c3C2=O)C(=O)N1 (centres unmarked),MCF7,,72 h,CC50,105 µM
CC(=O)OC[C@H]1O[C@@H]([S-])[C@H](OC(C)=O)[C@@H](OC(C)=O)[C@@H]1OC(C)=O.CCP(CC)CC.[Au+],THP-1,ATP luminescence,72 h,CC50,2.83 µM
CCOC(=O)c1cc(O)c(O)c(O)c1,MDBK,MTT,72 h,CC50,> 256 µg/mL
NC(=O)c1ncn([C@@H]2O[C@H](CO)[C@@H](O)[C@H]2O)n1,HEp-2,CCK-8,5 days,CC50,176 µM
CN(Cc1cn(Cc2ccc(-c3nc4cc(-c5ccccc5)ccn4c3Nc3ccc(C(=O)O)cc3)cc2)nn1)c1cccc2c1C(=O)N(C1CCC(=O)NC1=O)C2=O (centres unmarked),MCF7,,72 h,CC50,129 µM
